# Screening results from PubChem.
# The list is not random: actives were taken first. Their share in the collection is about 3.1%.
# miR122 inh: miR-122 inhibition in Huh7 cells. Huh7 miR-122 Renilla luciferase sensor, 48 h; neutral wells = 0, positive control = 100. activation (reporter increase), % at 12.5 µM. AID 602342. 0.3% of 340,000 active;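 active = mean replicate activation score at least 90 and every replicate individually at or above 90; inconclusive = only one of the two criteria met; inactive = neither criterion met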;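 note: higher luciferase means less miR-122 activity so hits act as miR-122 inhibitors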
# Cneo AK release: causes C. neoformans cell lysis; adenylate kinase release luminescence, 4 h; normalised: neutral wells 0, clomiphene wells 100; lysis activity, % at 15 µM; 0.2% of 360,000 active;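 active = mean lysis activity across replicates of at least 80%, whatever share of replicates individually reach that level; inactive = mean lysis activity below 80%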
#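 Signal: Adenylate kinase release luminescence | Assay system: Log-phase Cryptococcus neoformans yeast cells | Input: Cells at 5 × 10^6 per mL | Buffer or medium: Fresh YPD growth medium | Compound: Single dose | Schedule: Static 4 h at 37 °C with compound, 1 h detection | Controls: Clomiphene | Read-out: Luminescence rise reflecting yeast cell lysis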
# E-sel inducer: E-selectin induction on HUVECs. 0.37% of 260,000 active. HUVEC E-selectin immunofluorescence imaging; normalized: neutral wells 0, TNF-alpha wells 100. activation, % at 7.58 µM. P16581;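 active = mean E-selectin-positive cell signal at least 10% of the positive control, reached in at least 60% of replicates, without over 20% cell loss; inconclusive = no rule given, readout overlaps actives, possibly toxicity-flagged; inactive = the rest, including those meeting only one limit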
# Target sequence (P16581 whole entry, looked up): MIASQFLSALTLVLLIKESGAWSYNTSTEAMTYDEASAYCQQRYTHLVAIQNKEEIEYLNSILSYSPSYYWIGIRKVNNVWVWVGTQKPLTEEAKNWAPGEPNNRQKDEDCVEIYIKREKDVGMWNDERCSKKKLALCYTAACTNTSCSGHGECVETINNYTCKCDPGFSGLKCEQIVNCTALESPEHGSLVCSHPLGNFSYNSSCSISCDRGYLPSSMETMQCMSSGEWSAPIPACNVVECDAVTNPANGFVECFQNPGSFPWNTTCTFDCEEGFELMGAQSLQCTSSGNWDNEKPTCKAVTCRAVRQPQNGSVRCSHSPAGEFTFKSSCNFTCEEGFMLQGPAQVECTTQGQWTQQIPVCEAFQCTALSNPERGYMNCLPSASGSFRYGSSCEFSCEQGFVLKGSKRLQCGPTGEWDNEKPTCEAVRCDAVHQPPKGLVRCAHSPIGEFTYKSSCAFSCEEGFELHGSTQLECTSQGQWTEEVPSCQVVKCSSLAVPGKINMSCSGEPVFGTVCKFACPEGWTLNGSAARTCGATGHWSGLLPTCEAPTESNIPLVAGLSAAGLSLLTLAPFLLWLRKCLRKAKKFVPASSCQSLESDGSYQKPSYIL
#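 Assay system: HUVEC primary endothelial cells. Input: 3,000 HUVEC seeded per well. Doses: one compound dose added by pin transfer. Read-out basis: % PE-positive cells. Benchmarks: TNF-alpha high, DMSO low. Detection: immunofluorescence imaging. Buffer or medium: EGM-2, gelatin.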
# DENV2 CPE rescue: DENV2-induced cell death inhibition; 1.7% of 350,000 active; CPE inhibition, % at 9.99 µM; AID 651640; DENV2-infected cells, cytopathic effect rescue, plate reader; in the data active = CPE inhibition above about 20%, passing the limit was not always enough; inconclusive = no clear call, values can overlap the other calls; tested in BHK-21 cells;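 note: 0% = median of neutral control wells and 100% = median of positive control wells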
# rRNA inh HTS: inhibitors of bacterial rRNA selective over humanized ribosomes. E. coli WT GFP vs humanized-ribosome RFP mutants, fluorescence, 24 h; hits give low values; DMSO median 0, no signal -100. GFP signal change (wild-type ribosome), % (concentration not given with the values). 1.6% of 350,000 active. AID 720706;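 active = significant combined selectivity score with lowered wild-type GFP, culture density cut under 30%, mutant RFP and density less affected; inactive = any of these conditions unmet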
# An asterisk follows results filed as active; ? = inconclusive; . = no result shown; ! = not confirmed by another sample; [ ] = remark or other dose.
SMILES,miR122 inh,Cneo AK release,E-sel inducer,DENV2 CPE rescue,rRNA inh HTS
Cc1cccc(NC(=O)c2nc[nH]c2C(=O)N(C)CCO)c1,.,.,.,-1.7,-40.1*
Cn1c(N)c(C(=O)COC(=O)CNC(=O)c2ccccc2)c(=O)n(C)c1=O,-5.9,-2.0,-0.4,?,8.1
CCOc1cc(/C=N/NC(=O)CCCC(=O)NC2CCCCC2)ccc1O,7.4,101.7*,-0.1,9.1,-8.4
CCC(=O)N1CC2(C1)CN(C(=O)Nc1ccccc1F)[C@H](CO)c1c2c2ccc(OC)cc2n1C,.,.,0.0,?,0.0
Cc1ccccc1S(=O)(=O)N1CC[C@@H]2[C@H](CO)Nc3ccc(-c4cccc(C#N)c4)cc3[C@@H]21,-4.4[16.7 µM],-13.3,-0.8,95.7*,-27.0
C[C@@H]1CN([C@@H](C)CO)C(=O)c2cccc(NC(=O)CCCCCC(=O)Nc3ccccc3N)c2O[C@@H]1CN(C)Cc1ccccc1,.,.,-0.1,-6.4,-0.4
C[C@@H]1CCCCO[C@H](CN(C)C(=O)Nc2ccc(C(F)(F)F)cc2)[C@@H](C)CN([C@@H](C)CO)C(=O)c2cc(NS(=O)(=O)c3ccc(F)cc3)ccc2O1,13.2[16.7 µM],-1.0,.,-3.1,1.6
O=C(NNS(=O)(=O)c1ccc(Cl)cc1)c1cccs1,115.6*,.,.,.,11.0
O=C(/C=C/c1ccc([N+](=O)[O-])cc1)NNC(=O)C1CC1,-2.2,-3.3,0.6,10.7,38.9
CCN1C(=NCCCCO)N[C@@H](c2cccc(C(F)(F)F)c2)C(C(=O)OC)=C1C,0.0,-0.8,0.0,32.6*,4.8
O=C1CS(=O)(=O)C(c2ccccc2)N1c1ccc(Cl)cc1 (stereo not drawn),.,3.6,.,-1.5,.
O=C(C[C@@H]1CC[C@H]2[C@@H](COC[C@H](O)CN2CCC(F)(F)F)O1)NCc1ccc(Oc2ccccc2)cc1,0.5[16.7 µM],0.3,0.1,1.1,0.6
COCCN1C(=O)CSCC1(C)C(=O)Nc1c(C)cccc1C (stereo not drawn),.,.,-7.6,0.7,13.8
Cc1cccc(C)c1NC(=O)CN(C)C(=O)COc1cccc2c1OC(C)(C)C2,-5.1,.,1.3,0.3,6.8
C=CCc1cc(OC)ccc1OCCN(C)Cc1ccccc1,.,.,0.1,8.2,-29.8*
Cc1ccc(S(=O)(=O)N2C[C@@H](O)COC[C@@H]3O[C@H](CC(=O)NCc4ccc5c(c4)OCO5)CC[C@H]32)cc1,2.6[16.7 µM],109.3*,-0.1,.,-4.4
Cc1ccc(Cn2cc(CN3CC(N(C)C)CS3(=O)=O)nn2)cc1 (stereo not drawn),.,.,0.7,23.0*,7.4
N#C[C@@H]1[C@H](c2ccc(-c3ccccc3F)cc2)[C@@H](CO)N1C(=O)C1CC1,.,3.6,-0.3,37.1*,0.6
CC=Cc1ccc2n(c1=O)C[C@@H]1[C@@H](CO)[C@H](C(=O)NCCc3cn(C)cn3)N(C(=O)CC)[C@H]21 (mixture of isomers),.,.,-0.3,3.5,2.8
CN(C)C(=O)[C@@H]1[C@@H](CO)[C@@H]2Cn3c(cccc3=O)[C@@H]2N1CC1CCCC1,-4.8[16.7 µM],-2.9,0.0,.,4.7
COc1ccc(NC(=O)O[C@@H](C)[C@@H]2CN3CCc4c([nH]c5ccc(-c6ccc(OC)cc6)cc45)[C@@H]3C[C@@H]2N(C)C(=O)Nc2ccc(OC)cc2)cc1,-5.3,-1.9,0.0,5.9,-26.6*
Cc1ccc(-c2nc(NCCN(C)C)c3ccccc3n2)cc1,-5.3,-0.6,8.1,6.4,3.1
O=C(N[C@@H]1CC[C@@H](CCn2cc(C3(O)CCCC3)nn2)O[C@H]1CO)C1CCCC1,2.5[16.7 µM],-1.9,-0.2,20.6*,2.2
COc1cc(/C=C/c2cc(C(=O)O)c3ccccc3n2)ccc1OC(F)F,-3.3,.,-0.1,3.9,-25.9*
O=C(CCC(=O)N1CCN(c2ccc(F)cc2)CC1)c1ccccc1,-0.7,-0.6,.,?,-5.7
SMILES,miR122 inh,Cneo AK release,E-sel inducer,DENV2 CPE rescue,rRNA inh HTS
C[C@H](CO)N1C[C@H](C)[C@H](CN(C)S(=O)(=O)c2ccccc2F)Oc2cc(-c3ccccc3)ccc2S1(=O)=O,-2.4[16.7 µM],-5.5,0.0,-6.5,2.1
CC(C)COCc1ccc(O)c2ncccc12,.,.,.,-1.6,-35.2*
COc1ccc(-c2nc(N)nc(C)c2-c2ccc(Cl)cc2)c(O)c1,2.4,0.6,59.3*,-0.5,-40.3
C[C@H](CO)N1C[C@H](C)[C@@H](CN(C)C(=O)CN(C)C)Oc2cc(C#Cc3ccccc3)ccc2S1(=O)=O,-1.4[16.7 µM],5.0,0.8,11.7,0.0
CCCNC(=O)C[C@H]1CC[C@@H]2[C@H](COC[C@@H](O)CN2C(=O)c2ccccn2)O1,-2.3[16.7 µM],-2.1,0.0,88.9*!,4.4
COc1ccc(-c2cncnc2N)cc1OC,-4.7,0.1,.,0.4,-5.2
Cc1ccnc(NC(=O)c2ccc(Cl)c(S(=O)(=O)N3CCCCC3)c2)c1,.,-0.3,.,4.5,-4.2
Cc1ccc(NC(=O)C(=O)NCC2CCCN2S(=O)(=O)c2cccs2)cc1 (stereo not drawn),3.6,0.1,-0.3,37.8*,-21.8
CO[C@H]1CN(C)C(=O)c2cc(NC(=O)Nc3ccc(Cl)cc3)ccc2OC[C@H](C)N(C)C[C@@H]1C,.,-9.1,-0.1,50.1*,-3.5
CCOC(=O)C1=CN(CC)S(=O)(=O)NC1c1ccccc1 (stereo not drawn),-5.9,0.6,.,-14.9,13.7
C[C@H]1CN([C@@H](C)CO)C(=O)c2cc(-c3cccnc3)cnc2O[C@H]1CN(C)C,-2.5[16.7 µM],-8.9,0.0,73.0*,-2.9
COC(=O)c1ccc(=O)c2nc3/c(=C/O)c(O)cc(=O)c3[nH]c12,0.4,-0.8,.,42.4*,-13.5
CO[C@H]1CN(C)C(=O)c2cc(NC(=O)C3CC3)ccc2OC[C@@H](C)N(C(=O)c2cccnc2)C[C@@H]1C,.,-3.1,0.0,3.6,0.6
O=C(Cc1ccccn1)N[C@H]1CC[C@H](CC(=O)N2CCCCC2)O[C@@H]1CO,.,4.3,-0.3,-4.9,1.7
C[C@@H]1CCCCO[C@H](CN(C)Cc2ccc(Cl)c(Cl)c2)[C@@H](C)CN([C@H](C)CO)C(=O)c2cc(NS(=O)(=O)c3ccccc3)ccc2O1,-4.3[16.7 µM],-0.9,0.3,32.1*,2.6
CCCC(NC(=O)C(C)Sc1nnnn1C1CC1)c1ccccc1 (stereo not drawn),2.8,0.8,-1.9,90.3*,1.4
O=C(Nc1ccc(Cl)cc1)Nc1nc(-c2ccccc2)cs1,.,.,.,0.7,-37.7*
COc1ccc(S(=O)(=O)N(C)C[C@H]2OCCCC[C@H](C)Oc3ccc(NC(=O)Nc4c(C)noc4C)cc3C(=O)N([C@@H](C)CO)C[C@H]2C)cc1,-0.6[16.7 µM],-3.2,-0.2,16.1,0.6
Cc1ccccc1S(=O)(=O)N1CC[C@@H]2[C@@H](CO)Nc3ccc(-c4cccc(C#N)c4)cc3[C@@H]21,32.6[16.7 µM],39.8,-0.4,64.6*,-7.8
